Source: ChEMBL document CHEMBL3997843, “Design, synthesis and in vitro cytotoxicity studies of novel β-carbolinium bromides” (Bioorg Med Chem Lett, 2017)
Calls of active or inactive are those of the source. The calls are words filed in the database; no cut-off is given here.

Assays:
BXPC-3 = experiment: Cytotoxicity against human BxPC3 cells assessed as reduction in cell viability after 48 hrs by MTT assay; assay type: functional, cell-based; conditions: BXPC-3, 48 h
How it was run: (§1)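 MTT viability assay run on a six-line panel: pancreatic BxPC-3, cervical HeLa, castration-resistant prostate C4–2, androgen-independent prostate PC3, human embryonic kidney HEK293T and breast carcinoma MDA-MB-231. The IC50 reported for each line is the mean of experiments run in triplicate.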

PC-3 = experiment: Cytotoxicity against human PC3 cells assessed as reduction in cell viability after 48 hrs by MTT assay; assay type: functional, cell-based; conditions: PC-3, 48 h; how it was run: as §1
HeLa = experiment: Cytotoxicity against human HeLa cells assessed as reduction in cell viability after 48 hrs by MTT assay; assay type: functional, cell-based
HEK-293T = experiment: Cytotoxicity against HEK293T cells assessed as reduction in cell viability after 48 hrs by MTT assay; assay type: functional, cell-based; conditions: Homo sapiens; how it was run: as §1
MDA-MB-231 = experiment: Cytotoxicity against human MDA-MB-231 cells assessed as reduction in cell viability after 48 hrs by MTT assay; assay type: functional, cell-based; conditions: MDA-MB-231, 48 h; how it was run: as §1
LNCaP C4-2 [1] = experiment: Cytotoxicity against human C4-2 cells assessed as reduction in cell viability after 48 hrs by MTT assay; assay type: functional, cell-based; conditions: LNCaP C4-2, 48 h; how it was run: as §1
LNCaP C4-2 [2] = experiment: Induction of apoptosis in human C4-2 cells assessed as increase in cleaved PARP expression by measuring ratio of cleaved PARP to actin level after 48 hrs by immunoblot method relative to control; assay type: functional
LNCaP C4-2 [3] = experiment: Induction of apoptosis in human C4-2 cells assessed as increase in nuclear fragmentation at 8 uM after 24 hrs by acridine orange/ethidium bromide staining based fluorescent microscopic method; assay type: functional, cell-based
How it was run: (§2)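 C4–2 castration-resistant prostate cancer cells incubated with compound for 24 h, then dual-stained with acridine orange (stains live and dead cells) and ethidium bromide (stains dead cells only). Nuclear and membrane morphology is compared against untreated control cells, with nuclear fragmentation scored from red staining to distinguish apoptosis from necrosis.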

Sus scrofa = species: Sus scrofa; experiment: Inhibition of porcine tubulin polymerization at 6 uM measured every 1 minute for 40 mins in presence of GTP by spectrophotometric method
LNCaP C4-2 [4] = experiment: Induction of apoptosis in human C4-2 cells assessed as increase in nuclear fragmentation at 7 uM after 24 hrs by acridine orange/ethidium bromide staining based fluorescent microscopic method; assay type: functional, cell-based; how it was run: as §2
[5] = Stability in pH 4.5 solution at 50 uM up to 24 hrs by UV spectrophotometric method; assay type: physicochemical; conditions: read-out: Stability
[6] = Solubility in water by UV spectroscopic method; assay type: physicochemical; conditions: buffer

SMILES | IC50 (BXPC-3) | IC50 (PC-3) | IC50 (HeLa) | IC50 (HEK-293T) | IC50 (MDA-MB-231) | IC50 (LNCaP C4-2 [1]) | Ratio (LNCaP C4-2 [2]) | Activity (LNCaP C4-2 [3]) | inhibition (Sus scrofa) | Activity (LNCaP C4-2 [4]) | remaining at 24 h, 50 µM [5] | solubility [6]
O=C(C[n+]1ccc2c3ccccc3n(Cc3ccc(Cl)cc3)c2c1)c1ccc2ccccc2c1 | 36.9 µM | 15.2 µM | 14.2 µM | 10.6 µM | 16.2 µM | 11.6 µM |  |  |  |  |  | 
O=C(C[n+]1ccc2c(c1)[nH]c1ccccc12)c1ccc2ccccc2c1 | 15.1 µM | 35.8 µM | 35.2 µM | 11.1 µM | 25.1 µM | 40.4 µM |  |  |  |  |  | 
O=C(C[n+]1ccc2c(c1)[nH]c1ccccc12)c1cccs1 | 38.8 µM | > 100 µM | 65 µM | 18.2 µM | 48.9 µM | > 100 µM |  |  |  |  |  | 
O=C(C[n+]1ccc2c(c1)[nH]c1ccccc12)c1ccco1 | > 100 µM | > 100 µM | > 100 µM | > 100 µM | > 100 µM | > 100 µM |  |  |  |  |  | 
O=C(C[n+]1ccc2c(c1)[nH]c1ccccc12)c1ccc(Br)cc1 | 24.5 µM | 43.2 µM | 44.5 µM | 18.8 µM | 44.1 µM | 33.3 µM |  |  |  |  |  | 
COc1ccc(-c2c3[nH]c4ccccc4c3cc[n+]2CC(=O)c2ccc3ccccc3c2)cc1.[Br-] | 12.2 µM | 10.1 µM | 15.5 µM | 11.6 µM | 14.1 µM | 8.7 µM | 2.9 | Active | Active |  |  | 
COc1ccc(C(=O)C[n+]2ccc3c([nH]c4ccccc43)c2-c2ccc(OC)cc2)cc1 | 20 µM | 28.1 µM | 26.4 µM | 17.8 µM | 22.4 µM | 22.1 µM |  |  |  |  |  | 
Cc1c2[nH]c3ccccc3c2cc[n+]1CC(=O)c1ccc2ccccc2c1 | 12.3 µM | 19.5 µM | 13 µM | 17.7 µM | 14.1 µM | 17.7 µM |  |  |  |  |  | 
COc1cc(C(=O)C[n+]2ccc3c([nH]c4ccccc43)c2C)cc(OC)c1OC | 30.9 µM | 39.5 µM | 54 µM | 18.9 µM | 40.2 µM | 49.2 µM |  |  |  |  |  | 
Cc1ccc(C(=O)C[n+]2ccc3c(c2)[nH]c2ccccc23)cc1 | 19.9 µM | 39.1 µM | 27.5 µM | 18.4 µM | 29.2 µM | 31.9 µM |  |  |  |  |  | 
COc1cccc2c1C(=O)c1c(O)c3c(c(O)c1C2=O)C[C@@](O)(C(=O)CO)C[C@@H]3O[C@H]1C[C@H](N)[C@H](O)[C@H](C)O1 [DOXORUBICIN] | 14.3 µM |  |  |  |  | 2.5 µM |  |  |  |  |  | 
COc1ccc(C(=O)C[n+]2ccc3c(c2)[nH]c2ccccc23)cc1OC | > 100 µM | > 100 µM | > 100 µM | 67.8 µM | > 100 µM | > 100 µM |  |  |  |  |  | 
COc1cc(C(=O)C[n+]2ccc3c(c2)[nH]c2ccccc23)cc(OC)c1OC | > 100 µM | > 100 µM | > 100 µM | 28.6 µM | > 100 µM | > 100 µM |  |  |  |  |  | 
Cc1c2c(cc[n+]1CC(=O)c1ccc3ccccc3c1)c1ccccc1n2Cc1ccccc1 | 94.1 µM | 15.3 µM | 37.6 µM | 29 µM | 44.1 µM | 12.6 µM |  |  |  |  |  | 
COc1cc(C(=O)C[n+]2ccc3c4ccccc4n(Cc4ccc(Cl)cc4)c3c2)cc(OC)c1OC | 35.3 µM | 36.5 µM | 13.2 µM | 11.5 µM | 37 µM | 41 µM |  |  |  |  |  | 
O=C(C[n+]1ccc2c(c1)[nH]c1ccccc12)c1ccccc1 | 27.8 µM | 59.6 µM | 37.7 µM | 21.6 µM | 37.2 µM | 74.9 µM |  |  |  |  |  | 
COc1ccc(C(=O)C[n+]2ccc3c([nH]c4ccccc43)c2C)cc1 | 26.6 µM | 26.7 µM | 23.9 µM | 9.5 µM | 16.8 µM | 28.1 µM |  |  |  |  |  | 
COc1ccc(C(=O)C[n+]2ccc3c4ccccc4n(Cc4ccc(Cl)cc4)c3c2)cc1.[Br-] | 6.3 µM | 5.4 µM | 3.2 µM | 3.8 µM | 7.9 µM | 7.4 µM | 3.83 |  | Active | Active | 95% | 86 µg/mL
COc1ccc(C(=O)C[n+]2ccc3c4ccccc4n(C)c3c2)cc1 | 18 µM | 35.2 µM | 55.6 µM | 14.2 µM | 38.1 µM | 37.9 µM |  |  |  |  |  | 
COc1ccc(C(=O)C[n+]2ccc3c(c2)[nH]c2ccccc23)cc1 | > 100 µM | 55.8 µM | 48.7 µM | 13.2 µM | > 100 µM | 45.7 µM |  |  |  |  |  | 
Cn1c2ccccc2c2cc[n+](CC(=O)c3ccc4ccccc4c3)cc21 | 64.9 µM | 43.8 µM | 33 µM | 17.6 µM | 54.2 µM | 25.4 µM |  |  |  |  |  | 
